Measurements from ChEMBL document CHEMBL1140188, “Photoinduced cytotoxicity and biodistribution of prostate cancer cell-targeted porphyrins” (J Med Chem, 2008).
Numbered stars: 1 amine (or outer) side, 2 acyl side, 3 side chain; on linkers, the order of the positions; unused ones are H or OH. Bridge positions count the residues as written; N and C are the ends. Square brackets hold non-standard residues; d marks the D form. Peptide text beside a SMILES is read from it. I, II: the chains in the order shown. * marks the point of attachment. X1 = O=C(COCC(=O)*)Nc1ccc(-c2c3nc(c(-c4ccccc4)c4ccc([nH]4)c(-c4ccccc4)c4nc(c(-c5ccccc5)c5ccc2[nH]5)C=C4)C=C3)cc1; NH(CH2CH2O)6CH2CO = O=C(COCCOCCOCCOCCOCCOCCN[*:1])[*:2]

Columns and labels:
[1] = Cytotoxicity against human PC3M cells after 24 hrs under dark condition; format: functional, cell-based; conditions: PC-3M
Procedure, shortened: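 PC-3M cells in DMEM/10% FBS were seeded at 10000 cells/cm2 and attached overnight. They were exposed to increasing concentrations up to 100 µM for 24 h in the dark, in quadruplicate wells. Detached cells were washed off and attached cells were trypsinised and counted by hemocytometer. Viability is expressed as % of untreated controls, and IC50 was taken from the curves.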

[2] = Ratio of IC50 for human PC3M cells under dark condition to IC50 for human PC3M cells exposed to 1 J/cm'2 light; format: functional
Procedure, shortened: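 Ratio of the dark IC50 (24 h exposure, hemocytometer viable count) to the light IC50 (24 h loading, then 610 nm long-pass halogen light, about 1 J/cm2, 20 min on ice, overnight incubation, then counting) in PC-3M cells.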

[3] = Phototoxicity against human PC3M cells after 24 hrs followed by exposure to 1 J/cm'2 light for 20 mins; format: functional, cell-based; conditions: pc-3m
Procedure, shortened: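 PC-3M cells were plated as for the dark assay and loaded with a range of concentrations for 24 h in quadruplicate. After washing, the medium was replaced with DMEM containing 50 mM HEPES, pH 7.4. Cells were irradiated on ice with a 100 W halogen lamp through a 610 nm long-pass filter and a water IR filter for 20 min, about 1 J/cm2. They were then incubated overnight and viable cells counted by hemocytometer relative to controls, giving IC50.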

[4] = Biodistribution in human PC3M cells xenografted SCID mouse tumor assessed per mg of protein at 1 umol/kg, ip after 24 hrs; format: ADME, organism-based, Neoplasm; conditions: in vivo
Procedure, shortened: (§1)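 Male SCID mice carrying PC-3M tumours (2 × 10^6 cells injected into the dorsum between the shoulder blades, grown 5-6 weeks to about 0.1 cm3) received 1.0 µmol/kg ip in 5% dextrose. Tissues were collected at 24 h, solubilised at 37 °C and homogenised. Porphyrin fluorescence (530/645 nm) was read against per-tissue standard curves, vehicle-only background was subtracted, and results are given as pmol/mg tissue protein, mean ± SE, n = 4.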

Liver = test: Biodistribution in human PC3M cells xenografted SCID mouse liver assessed per mg of protein at 1 umol/kg, ip after 24 hrs; format: ADME, organism-based; conditions: in vivo; procedure, shortened: as §1

Drug uptake [4] [pmol]	Drug uptake (Liver) [pmol]	Compound	IC50 [1] [µM]	Ratio IC50 [2]	IC50 [3] [µM]
–	–	N=C(N)NCCC[C@H](NC(=O)[C@H](CCCCN)NC(=O)[C@H](CCCNC(=N)N)NC(=O)[C@H](CCCNC(=N)N)NC(=O)CCCC(=O)Nc1ccc(-c2c3nc(c(-c4ccccc4)c4ccc([nH]4)c(-c4ccccc4)c4nc(c(-c5ccccc5)c5ccc2[nH]5)C=C4)C=C3)cc1)C(=O)O	10.7	7	1.48
8.1	16.1	N=C(N)NCCC[C@H](NC(=O)CNC(=O)COCCOCCOCCOCCOCCOCCNC(=O)COCC(=O)Nc1ccc(-c2c3nc(c(-c4ccccc4)c4ccc([nH]4)c(-c4ccccc4)c4nc(c(-c5ccccc5)c5ccc2[nH]5)C=C4)C=C3)cc1)C(=O)N[C@@H](CCCCN)C(=O)N[C@@H](CCCCN)C(=O)N[C@@H](CCCNC(=N)N)C(=O)N[C@@H](CCCNC(=N)N)C(=O)N[C@@H](CCC(N)=O)C(=O)N[C@@H](CCCNC(=N)N)C(=O)N[C@@H](CCCNC(=N)N)C(=O)N[C@@H](CCCNC(=N)N)C(=O)N1CCC[C@H]1C(=O)N1CCC[C@H]1C(=O)N[C@@H](CCC(N)=O)C(=O)O	38.3	96	0.4
–	–	CC(C)C[C@H](NC(=O)[C@H](CCCCN)NC(=O)[C@H](CCCCN)NC(=O)[C@H](CCCCN)NC(=O)[C@H](C)NC(=O)[C@H](CCC(N)=O)NC(=O)CNC(=O)[C@H](C)NC(=O)[C@H](CCCCN)NC(=O)[C@H](CCCCN)NC(=O)[C@@H](NC(=O)[C@H](C)NC(=O)[C@H](C)NC(=O)[C@@H]1CCCN1C(=O)[C@H](CCCNC(=N)N)NC(=O)[C@H](CCCCN)NC(=O)COCCOCCOCCOCCOCCOCCNC(=O)COCC(=O)Nc1ccc(-c2c3nc(c(-c4ccccc4)c4ccc([nH]4)c(-c4ccccc4)c4nc(c(-c5ccccc5)c5ccc2[nH]5)C=C4)C=C3)cc1)[C@@H](C)O)C(=O)N[C@@H](CCC(=O)O)C(=O)N[C@@H](CC(=O)O)C(=O)N1CCC[C@H]1C(=O)N[C@@H](CCCNC(=N)N)C(=O)N[C@@H](CCCCN)C(=O)N[C@@H](CCCCN)C(=O)N[C@@H](CCCNC(=N)N)C(=O)N[C@@H](CCCNC(=N)N)C(=O)N[C@@H](CCC(N)=O)C(=O)N[C@@H](CCCNC(=N)N)C(=O)N[C@@H](CCCNC(=N)N)C(=O)N[C@@H](CCCNC(=N)N)C(=O)N1CCC[C@H]1C(=O)N1CCC[C@H]1C(=O)N[C@@H](CCC(N)=O)C(=O)NCC(=O)O (X1-[NH(CH2CH2O)6CH2CO]KRPAATKKAGQAKKKLEDPRKKRRQRRRPPQG-OH)	32.9	27	1.21
–	–	Oc1cccc(-c2c3nc(c(-c4cccc(O)c4)c4ccc([nH]4)c(-c4cccc(O)c4)c4ccc([nH]4)c(-c4cccc(O)c4)c4nc2CC4)C=C3)c1	16.1	–	1.61
–	–	CC(C)[C@H](NC(=O)[C@H](CCCCN)NC(=O)[C@H](CCCNC(=N)N)NC(=O)[C@H](CCCCN)NC(=O)[C@H](CCCCN)NC(=O)[C@H](CCCCN)NC(=O)[C@@H]1CCCN1C(=O)CNC(=O)COCCOCCOCCOCCOCCOCCNC(=O)C[C@H](NC(=O)COCC(=O)Nc1ccc(-c2c3nc(c(-c4ccccc4)c4ccc([nH]4)c(-c4ccccc4)c4nc(c(-c5ccccc5)c5ccc2[nH]5)C=C4)C=C3)cc1)C(=O)NCCOCCOCCOCCOCCOCCOCC(=O)NCC(=O)N1CCC[C@H]1C(=O)N[C@@H](CCCCN)C(=O)N[C@@H](CCCCN)C(=O)N[C@@H](CCCCN)C(=O)N[C@@H](CCCNC(=N)N)C(=O)N[C@@H](CCCCN)C(=O)N[C@H](C(=O)O)C(C)C)C(=O)O (I: X1-D[NH(CH2CH2O)6CH2CO]GPKKKRKV-OH / II: [NH(CH2CH2O)6CH2CO]GPKKKRKV-OH; amide I:1-II:N)	20.8	7	2.95
–	–	CC[C@H](C)[C@H](NC(=O)[C@H](CCCCN)NC(=O)[C@@H](NC(=O)[C@H](CCC(N)=O)NC(=O)[C@H](CCCNC(=N)N)NC(=O)COCCOCCOCCOCCOCCOCCNC(=O)COCC(=O)Nc1ccc(-c2c3nc(c(-c4ccccc4)c4ccc([nH]4)c(-c4ccccc4)c4nc(c(-c5ccccc5)c5ccc2[nH]5)C=C4)C=C3)cc1)[C@@H](C)CC)C(=O)N[C@@H](Cc1c[nH]c2ccccc12)C(=O)N[C@@H](Cc1ccccc1)C(=O)N[C@@H](CCC(N)=O)C(=O)N[C@@H](CC(N)=O)C(=O)N[C@@H](CCCNC(=N)N)C(=O)N[C@@H](CCCNC(=N)N)C(=O)N[C@@H](CCSC)C(=O)N[C@@H](CCCCN)C(=O)N[C@@H](Cc1c[nH]c2ccccc12)C(=O)N[C@@H](CCCCN)C(=O)N[C@@H](CCCCN)C(=O)N[C@@H](C)C(=O)N1CCC[C@H]1C(=O)N1CCC[C@H]1C(=O)N[C@@H](CCCCN)C(=O)N[C@@H](CCCCN)C(=O)N[C@@H](CCCCN)C(=O)N[C@@H](CCCNC(=N)N)C(=O)N[C@@H](CCCCN)C(=O)N[C@H](C(=O)NCC(=O)O)C(C)C (X1-[NH(CH2CH2O)6CH2CO]RQIKIWFQNRRMKWKKAPPKKKRKVG-OH)	11.4	8.5	1.34
